According to ChEMBL document CHEMBL1221269, “Synthesis of 3,3-diindolyl oxyindoles efficiently catalysed by FeCl3 and their in vitro evaluation for anticancer activity” (Bioorg Med Chem Lett, 2010):
The source made the active and inactive calls. No cut-off for these calls is given here.

Tests used:
Assay type in all cases: functional, cell-based
[1] = tested on: HepG2; test: Cytotoxicity against human HepG2 cells after 48 hrs by MTT assay; settings: HepG2, 48 h
Outline: (§1)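 Cells seeded at 2.0×10^4 per well in 96-well plates, exposed to a range of test concentrations for 48 h. Medium then replaced with fresh medium containing MTT at 100 µg/mL for 2–3 h. Formazan dissolved in DMSO, OD read at 540 nm with 620 nm reference. Viability taken as treated vs untreated absorbance. IC50 in µM, mean of three separate experiments. Highest concentration tested 100 µM.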

[2] = tested on: DU-145; test: Cytotoxicity against human DU145 cells after 48 hrs by MTT assay; settings: DU-145, 48 h; outline: as §1
[3] = tested on: MCF7; test: Cytotoxicity against human MCF7 cells at up to 100 uM after 48 hrs by MTT assay; outline: as §1
[4] = tested on: SK-N-SH; test: Cytotoxicity against human SK-N-SH cells after 48 hrs by MTT assay; outline: as §1
[5] = tested on: A549; test: Cytotoxicity against human A549 cells after 48 hrs by MTT assay; settings: A549, 48 h; outline: as §1
[6] = tested on: MCF7; test: Cytotoxicity against human MCF7 cells after 48 hrs by MTT assay; settings: MCF7, 48 h; outline: as §1

SMILES | IC50 [1] | IC50 [2] | Activity [3] | IC50 [4] | IC50 [5] | IC50 [6]
O=C1Nc2ccccc2C1(c1c[nH]c2ccc([N+](=O)[O-])cc12)c1c[nH]c2ccc([N+](=O)[O-])cc12 | 23.4 µM | 8 µM | inactive | 11.8 µM | 10.3 µM | 
COc1ccc2[nH]cc(C3(c4c[nH]c5ccc(OC)cc45)C(=O)Nc4ccc(F)cc43)c2c1 | 36.6 µM | 3.6 µM | inactive | 7 µM | 10.6 µM | 
COc1ccc2c(C3(c4c[nH]c5cc(OC)ccc45)C(=O)Nc4ccccc43)c[nH]c2c1 | 12 µM | 1.2 µM |  | 13.6 µM | 7.8 µM | 45.4 µM
COc1ccc2c(C3(c4c[nH]c5cc(OC)ccc45)C(=O)Nc4ccc(F)cc43)c[nH]c2c1 | 16 µM | 13.1 µM |  | 4.1 µM | 14.4 µM | 12 µM
O=C1Nc2ccc(F)cc2C1(c1c[nH]c2ccc(Br)cc12)c1c[nH]c2ccc(Br)cc12 | 12.8 µM | 16.3 µM |  | 2.8 µM | 10.3 µM | 12.8 µM
O=C1Nc2ccccc2C1(c1c[nH]c2ccc(Br)cc12)c1c[nH]c2ccc(Br)cc12 | 15.8 µM | 3.6 µM |  | 13.2 µM | 8 µM | 46.8 µM
O=C1Nc2ccccc2C1(c1c[nH]c2ccccc12)c1c[nH]c2ccccc12 | 20.4 µM | 8.7 µM |  | 11.3 µM | 8.6 µM | 49.8 µM
COc1cccc2[nH]cc(C3(c4c[nH]c5cccc(OC)c45)C(=O)Nc4ccccc43)c12 | 9 µM | 5 µM |  | 4.7 µM | 15.3 µM | 14.1 µM
O=C1Nc2ccccc2C1(c1c[nH]c2ccc(Cl)cc12)c1c[nH]c2ccc(Cl)cc12 | 14.6 µM | 8.1 µM | inactive | 9.4 µM | 8.3 µM | 
O=C1Nc2ccc(F)cc2C1(c1c[nH]c2ccc([N+](=O)[O-])cc12)c1c[nH]c2ccc([N+](=O)[O-])cc12 | 23.8 µM | 7.5 µM | inactive | 6.8 µM | 7.7 µM | 
O=C1Nc2ccc(F)cc2C1(c1c[nH]c2ccccc12)c1c[nH]c2ccccc12 | 6.6 µM | 12.8 µM |  | 67.3 µM | 12.7 µM | 23.6 µM
Cn1cc(C2(c3cn(C)c4ccccc34)C(=O)Nc3ccc(F)cc32)c2ccccc21 | 13 µM | 11 µM |  | 6.5 µM | 17.5 µM | 9.2 µM
Cn1cc(C2(c3cn(C)c4ccccc34)C(=O)Nc3ccccc32)c2ccccc21 | 12 µM | 5.6 µM | inactive | 5.1 µM | 10.1 µM | 
O=C1Nc2ccc(F)cc2C1(c1c[nH]c2ccc(Cl)cc12)c1c[nH]c2ccc(Cl)cc12 | 16.6 µM | 19.6 µM |  | 8.5 µM | 12.1 µM | 24.8 µM
COc1cccc2[nH]cc(C3(c4c[nH]c5cccc(OC)c45)C(=O)Nc4ccc(F)cc43)c12 | 18 µM | 9.4 µM |  | 12.1 µM | 7.8 µM | 7.5 µM
COc1ccc2[nH]cc(C3(c4c[nH]c5ccc(OC)cc45)C(=O)Nc4ccccc43)c2c1 | 30.2 µM | 2.2 µM |  | 3.9 µM | 11.2 µM | 33.6 µM
